Fh CTSL1 inh – counter-screen for PFM18AAP inhibitors: inhibitors of F. hepatica cathepsin L1; hit rate 0.49% among 300,000; recombinant F. hepatica cathepsin L1, Z-Leu-Arg-MCA fluorescence; inhibition, % at 5.96 µM;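 active = inhibition above the mean of all tested compounds plus 3 SD, set per screening campaign, cut at about 17% in these data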
PP1 counter – blocks human PP1-alpha phosphatase, a PP5 counter-screen | purified PP1alpha, OMFP fluorescence | inhibition, % at 6.7 µM | hit rate 0.9% among 320,000 | AID 2235;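 active = inhibition above the mean inhibition of all tested compounds plus 3 SD, computed separately for each screening campaign, cut at about 15% in these data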
PP5 inh – blocks human protein phosphatase 5 activity | purified PP5c, OMFP substrate fluorescence | inhibition, % at 6.7 µM | hit rate 0.18% among 320,000 | AID 1987;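 active = inhibition above the campaign's mean inhibition across all tested compounds plus 3 SD, cut at about 9.5% in these data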
Target sequence (P53041 whole entry, looked up): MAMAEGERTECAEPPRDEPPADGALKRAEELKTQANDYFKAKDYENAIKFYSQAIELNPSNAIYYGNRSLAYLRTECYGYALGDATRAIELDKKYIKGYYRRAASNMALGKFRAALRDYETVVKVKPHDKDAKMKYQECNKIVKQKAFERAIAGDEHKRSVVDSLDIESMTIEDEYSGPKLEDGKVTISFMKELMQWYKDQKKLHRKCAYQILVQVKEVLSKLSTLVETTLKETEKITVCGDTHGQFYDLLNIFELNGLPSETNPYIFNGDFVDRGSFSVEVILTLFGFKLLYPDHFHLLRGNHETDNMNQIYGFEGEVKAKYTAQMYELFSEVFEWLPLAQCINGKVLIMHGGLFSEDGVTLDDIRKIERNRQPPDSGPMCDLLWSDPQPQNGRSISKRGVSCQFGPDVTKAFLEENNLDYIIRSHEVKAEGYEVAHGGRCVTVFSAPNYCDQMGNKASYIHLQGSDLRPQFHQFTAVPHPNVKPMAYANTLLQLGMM
Myeloid diff 2 – compounds promoting myeloid differentiation | ER-HoxA9 myeloid progenitors, lysozyme-GFP differentiation, flow cytometry | calls only at 10 µM | hit rate 1% among 360,000 | AID 624256;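 active = normalized GFP-positive differentiation at or above the plate's own cutoff, the solvent-only control mean plus 3 SD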;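 also: cells exposed to compound for four days before flow analysis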
NadD inh – blocks S. aureus nicotinate mononucleotide adenylyltransferase; purified NadD enzyme, colorimetric absorbance read-out; inhibition, % at 20 µM; hit rate 0.78% among 360,000; AID 602399; in the data active = inhibition above about 26%
core dimer inh – blocks dimerization of HCV core protein. hit rate 0.33% among 300,000. inhibition, % at 5 µM. TR-FRET GST/Flag-core106 dimerization, 1536-well. AID 1899;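 active = inhibition above the mean of all tested compounds plus 3 SD, set per screening campaign, cut at about 45% in these data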
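Material: Tagged HCV core106 pair (GST and Flag) | Amount: GST-core106 13.5 nM, Flag-core106 17 nM | Medium: KF-containing HEPES buffer, pH 7.45, DTT, CHAPS, BSA | Reagent: Eu donor and XL665 acceptor anti-tag antibodies | Schedule: 4 h at 22.5 °C | Technique: Time-resolved FRET, ex 340 nm, em 617 and 671 nm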
Myeloid diff CP1 – compounds promoting myeloid differentiation. calls only. shares compounds with Myeloid diff 2. AID 651706. ER-HoxA9 myeloid progenitors, GFP/Mac1 double-positive flow. hit rate 2% among 2,300;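 active = share of green or green-and-red cells above 9 and 9% in run 1 or 4 and 3% in run 2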
GFP autofluor – counter-screen for myeloid differentiation promoters: compound fluorescence; shares compounds with Myeloid diff 2; AID 651707; fluorescence response, % (concentration not given with the values); hit rate 7.4% among 2,300; ER-HoxA9 myeloid progenitors, no estrogen, GFP autofluorescence flow cytometry; vehicle wells 0%, positive control 100%;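 active = over 5% cells positive for green fluorescent reporter, or over 2% positive for both it and APC stain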
Of the large screens only hits and unclear results are named; the others gave an inactive call (follow-up assays come after a bar, where shown). Compounds with a hit are over-represented: about 3.1% of the library has one in this group of screens.

Cc1cc(/C=C2\SC(=S)NC2=O)c(C)n1-c1ccccc1	none | Myeloid diff CP1 inactive | GFP autofluor 6.9
C=CC[C@H](CC(=O)N(CCO)Cc1ccccc1)C(=O)N[C@@H](COC(=O)[C@@H](CC=C)Cc1ccc(F)cc1)Cc1c[nH]c2ccccc12	none (no result: Fh CTSL1 inh, PP1 counter, PP5 inh, core dimer inh) | Myeloid diff CP1 inactive | GFP autofluor inactive
Cc1cc(/C=C2\SC(=Nc3ccc(F)cc3)NC2=O)c(C)n1-c1ccc(S(N)(=O)=O)cc1	NadD inh 65.0 | Myeloid diff CP1 inactive | GFP autofluor 8.0
CN1/C(=C\C(=O)C[n+]2cccc(Br)c2)C(C)(C)c2ccccc21	Myeloid diff 2 active | Myeloid diff CP1 inactive | GFP autofluor inactive
CCc1nc2ccccc2c(C(=O)NCc2ccccc2)c1C	none | Myeloid diff CP1 inactive | GFP autofluor inactive
COCCNC(=O)C(c1ccc(C)cc1)N(Cc1cccs1)C(=O)CCC(=O)Nc1ccccn1 (stereo not drawn)	none
CC(C)(C)c1ccc(-c2noc(CCC(=O)NCC3CCCO3)n2)cc1 (stereo not drawn)	none | Myeloid diff CP1 inactive | GFP autofluor inactive
O=C(CNS(=O)(=O)c1ccccc1)Nc1cccc([N+](=O)[O-])c1	Myeloid diff 2 active | Myeloid diff CP1 inactive | GFP autofluor inactive
CCCCCCC1CCC(C(=O)Nn2c(C)nc3ccccc3c2=O)CC1 (stereo not drawn)	none | Myeloid diff CP1 inactive | GFP autofluor inactive
N#CCC(CNc1ncc(C(F)(F)F)cc1Cl)OC(=O)c1cccc([N+](=O)[O-])c1 (stereo not drawn)	none | Myeloid diff CP1 inactive | GFP autofluor inactive
COc1ccc(S(=O)(=O)N2C3CCC2CC(NC(=O)C2CC2)C3)cc1 (stereo not drawn)	none | Myeloid diff CP1 inactive | GFP autofluor inactive
Cc1ccc2cc(C#N)c(SCC(=O)NCC3CCCO3)nc2c1 (stereo not drawn)	none | Myeloid diff CP1 inactive | GFP autofluor inactive
CC(/C=N/NC(=O)c1cccnc1)=C\c1ccco1	none | Myeloid diff CP1 inactive | GFP autofluor inactive
O=C(O)c1cc(=S)nc[nH]1	none (no result: Fh CTSL1 inh, PP1 counter, PP5 inh, core dimer inh)
CCOC(=O)C1CCN(CCC(=O)Nc2cccc(Cl)c2)CC1	none
O=C(NCc1ccco1)c1ccc2c(c1)N(Cc1ccccc1)CCS2	none | Myeloid diff CP1 inactive | GFP autofluor inactive
Cc1ccc(S(=O)(=O)N2[C@@H](c3ccc(F)cc3)C(C(=O)O)=CC[C@H]2c2ccc(Cl)cc2)cc1	none
O=[N+]([O-])c1ccc(/C=N/Nc2ccc3ccccc3c2)o1	Myeloid diff 2 active | Myeloid diff CP1 inactive | GFP autofluor 8.1
COc1ccccc1-c1ccc2c(c1)O[C@@H](CN(C)C(=O)Nc1cccc(F)c1)[C@H](C)CN([C@H](C)CO)S2(=O)=O	none (no result: Fh CTSL1 inh, PP1 counter, PP5 inh, core dimer inh) | Myeloid diff CP1 inactive | GFP autofluor inactive
CC1CCc2nc3ccc(S(=O)(=O)N4CCC(C(=O)NCc5ccccc5Cl)CC4)cc3c(C(=O)O)c2C1 (stereo not drawn)	none
CCOC(=O)c1cc2c(c(CCO)n1)[C@H](CCO)N(S(=O)C(C)(C)C)C2 (stereo partly drawn)	none (no result: Fh CTSL1 inh, PP1 counter, PP5 inh, core dimer inh)
COc1cccc(-c2cc3nc(NCCN4CCCC4)n(C)c(=O)c3s2)c1	none (no result: Fh CTSL1 inh, PP1 counter, PP5 inh, core dimer inh) | Myeloid diff CP1 inactive | GFP autofluor inactive
O=C(CSc1nnc2scc(-c3ccccc3)n12)N1CCCc2ccccc21	none | Myeloid diff CP1 inactive | GFP autofluor inactive
Cc1ccc(S(=O)(=O)Nc2cccc(C(=O)NCc3cccnc3)c2)cc1F	none | Myeloid diff CP1 inactive | GFP autofluor inactive
COc1cccc(-c2csc(N3CCN(CC(=O)Nc4ccc5c(c4)OCO5)CC3)n2)c1	none | Myeloid diff CP1 inactive | GFP autofluor inactive
COc1ccc(C(=O)O)cc1S(=O)(=O)N1CCN(Cc2ccc3c(c2)OCO3)CC1	none (no result: Fh CTSL1 inh, PP1 counter, PP5 inh, core dimer inh) | Myeloid diff CP1 inactive | GFP autofluor inactive
COCCCNc1nc2c(-c3ccc(Cl)cc3)nnn2c2ccccc12	none
COCCCNC(=O)C[C@@H]1C[C@@]2(C(=O)OC)CCCCC=C2N(CCC2=CCCCC2)C1=O	none (no result: Fh CTSL1 inh, PP1 counter, PP5 inh, core dimer inh)
O=C(OCc1ccccc1)N1CCC2CC1c1cc(Cl)ccc12 (stereo not drawn)	Myeloid diff 2 inconclusive (no result: Fh CTSL1 inh, PP1 counter, PP5 inh, core dimer inh) | Myeloid diff CP1 inactive | GFP autofluor inactive
CCOC(=O)c1c(C)[nH]c(C)c1C(=O)COC(=O)C1CC(=O)N(CCc2ccccc2)C1 (stereo not drawn)	none (no result: Fh CTSL1 inh, PP1 counter, PP5 inh, core dimer inh)
CCCn1c(N)c(N(CCOC)C(=O)c2c(CC)noc2C)c(=O)[nH]c1=O	none (no result: Fh CTSL1 inh, PP1 counter, PP5 inh, core dimer inh)

Compound activity: PubChem, several laboratories
